High-throughput results deposited in PubChem by several laboratories.
aDG glyco up: activators of alpha-DG glycosylation, primary screen, uHTS, Pro5-aDG cells, AlphaScreen | alpha-DG glycosylation AlphaScreen (IIH6); 0% Pro5, 100% B10-LARGE cell signal | activation, % at 10 µM | actives 0.22% (n = 360,000) | AID 624168, 2012;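 active = activation of at least 8% versus controls, or a plate z-score of at least 8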;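 also: Pro5 are CHO cells carrying HIG-tagged alpha-DG that lacks glycosylation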
NR3A LBD binder: binders of NR3A ligand-binding domain, primary screen, biophysical, differential scanning fluorimetry, uHTS. Glutamate receptor ionotropic, NMDA 3A (GRIN3A) ligand-binding domain. NR3A LBD differential scanning fluorimetry, Tm shift; 0% = protein alone, 100% = glycine-bound protein. Tm shift relative to glycine control, % at 25 µM. actives 2.5% (n = 340,000). AID 1259313, 2017;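 active = melting temperature shift of at least 10% of the positive control shift, at one fixed dose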
MPTP block: mitochondrial permeability transition pore inhibitors, primary screen, biochemical, isolated mouse mitochondria, absorbance; Ca2+ swelling absorbance, 30 min; actives 1.4% (n = 360,000); AID 602449, 2012; inhibition, % at 10 µM;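 active = inhibition of 50% or more, scaled per plate between neutral and stimulator controls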;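 also: 0% = DMSO wells given calcium and 100% = 1 mM EGTA wells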
procasp3 activ: activators of human procaspase-3 D3A mutant, primary screen, biochemical, absorbance, PC-3 D3A mutant, single concentration; activation, % at 8.5 µM; recombinant procaspase-3 D3A, Ac-DEVD-pNA absorbance 405 nm; AID 463141, 2010; Caspase-3 (Homo sapiens), P42574; actives 0.11% (n = 330,000);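 active = activation above the mean of all tested compounds plus 3 SD, cut at about 21% in these data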;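 also: 0% = DMSO alone and 100% = DMSO wells spiked with extra 5 µM PC-3 D3A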
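assay system = Procaspase-3 D3A mutant | signal = absorbance at 405 nm, 0 and 120 min | times = 1 h preincubation plus 2 h reaction at 25 °C | repeats = single replicate | read-out = % activation between DMSO and enzyme-spiked controls | medium = Zinc-free HEPES saline buffer with Triton X-100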
proCasp7 act: procaspase-7 activators, primary screen, counter-screen for procaspase-3 activator project, biochemical, absorbance, HTS, human; Caspase-7 (Homo sapiens), P55210; recombinant procaspase-7, Ac-DEVD-pNA absorbance 405 nm; D23A/D198A/D206A triple mutant, cannot self-cleave; scale: DMSO 0, 5 µM enzyme 100; activation, % at 8.5 µM; actives 0.093% (n = 330,000);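 active = percent activation above the screen-wide mean plus 3 SD, cut at about 25% in these data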
Target sequence (P55210 whole entry D23A/D198A/D206A): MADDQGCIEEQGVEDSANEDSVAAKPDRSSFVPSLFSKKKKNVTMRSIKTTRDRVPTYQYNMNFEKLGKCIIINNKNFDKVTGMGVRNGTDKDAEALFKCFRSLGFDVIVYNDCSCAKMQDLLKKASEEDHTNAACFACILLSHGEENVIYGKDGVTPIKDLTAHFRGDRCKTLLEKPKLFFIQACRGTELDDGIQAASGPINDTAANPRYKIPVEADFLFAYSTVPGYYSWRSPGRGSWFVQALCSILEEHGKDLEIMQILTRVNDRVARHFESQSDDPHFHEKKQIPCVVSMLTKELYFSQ
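Assay system – Uncleavable procaspase-7 mutant enzyme · Quantity – 2 µM procaspase-7 mutant as dispensed · Times – 1 h preincubation, 2 h reaction · Dosing – single nominal 8.5 µM compound dose, 0.8% DMSO final · Buffer or medium – Zinc-free 50 mM HEPES buffer, pH 7.4, with NaCl and Triton X-100 · Detection – Epi-absorbance of released pNA at 405 nm, two timepoints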
MPTP counter: fluorescence retest of MPTP screen hits in isolated mitochondria, single concentration. shares compounds with MPTP block. membrane potential, Rhodamine 123 fluorescence. inhibition, % at 10 µM. actives 78% (n = 5,000); in the data active = inhibition above about 22%;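 also: 0% = DMSO vehicle and 100% = positive control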
MPTP abs DR: mitochondrial permeability transition pore inhibitors, dose response, biochemical, absorbance, uHTS hits. AID 651561, 2012. shares compounds with MPTP block. isolated mitochondria swelling. actives 58% (n = 780). IC50, µM; in the data active = IC50 below about 20 µM
MPTP cs DR: fluorescent counter-screen in isolated mitochondria, dose response, counter-screen for MPTP inhibitor project, biochemical, fluorescence, uHTS hits. shares compounds with MPTP block. isolated mitochondria counterscreen, fluorescence read-out. IC50, µM. actives 49% (n = 780). AID 651564, 2012; in the data active = IC50 below about 80 µM
The depositor's hits bear a star; i = inactive; x = no result shown. Sampled rows, rich in hits. Any-hit rate of the full collection: about 3.7%.

SMILES	aDG glyco up	NR3A LBD binder	MPTP block	procasp3 activ	proCasp7 act	MPTP counter	others
O=C(Nc1ccccc1)N1CCCN(Cc2ccccc2F)C1	0	0	2	-8	6	x
O=C(N/N=C/c1cc(Cl)cc([N+](=O)[O-])c1O)NC12CC3CC(CC(C3)C1)C2	0	-5	84*	8	0	5
O=C(NCCc1c[nH]c2ccccc12)c1ccc([N+](=O)[O-])o1	1	x	0	x	x	x
CN=C1NC(C)(C)C2CCC(C)(CC2)S1	0	2	1	x	x	x
COc1ccc(-c2c(C(F)(F)F)[nH]n3c(=O)cc(-c4ccccc4)nc23)cc1	0	-2	82*	9	15	42*
FC(F)(F)c1cccc(NC(=S)NC(c2ccccc2)c2ccccc2)c1	2	30*	70*	-6	7	83*
CCc1cc(C(=O)Cc2ccc(F)cc2)c(O)cc1O	0	-6	68*	-3	-5	68*
CCc1cccc(C)c1NC(=O)CCCSc1nc2ccccc2s1	0	-1	5	7	4	x
CC(CN(C)C)CN1c2ccccc2Sc2ccccc21 (configuration not stated)	0	1	77*	0	-4	-11	MPTP abs DR=7.1*;MPTP cs DR=>80
CN(C)Cc1c(C(=O)N/N=C/c2cccc(OCc3c(F)cccc3Cl)c2)nnn1-c1nonc1N	2	24*	61*	-1	-14	-3	MPTP abs DR=6.3*;MPTP cs DR=<2.5*
NC(=O)c1ccc(N2CCN(S(=O)(=O)c3ccccc3)CC2)c([N+](=O)[O-])c1	2	1	73*	8	12	21*
CC(CSC(=O)c1ccccc1)C(=O)N1c2ccccc2CC1C(=O)O (configuration not stated)	1	x	-2	x	x	x
CC1CCN(S(=O)(=O)c2ccc(C(=O)Nc3ncccc3O)cc2)CC1	0	2	0	3	-2	x
CCOc1ccc2c(C)nc(NC3=NC(C)(C)C=C(C)N3)nc2c1	0	-3	59*	6	12	6	MPTP abs DR=i;MPTP cs DR=7.7*
C=CCn1c(-c2ccc(S(=O)(=O)N3CCOCC3)cc2)csc1=Nc1ccccc1	2	-1	58*	3	0	100*
CC[n+]1ccc(/C=C/c2ccc(N(C)C)cc2)c2ccccc21	0	-3	119*	x	x	68*
Cc1ccc(NC(=O)CSc2ccccc2NC(=O)c2ccccc2)cc1Cl	0	1	92*	7	11	65*
CN(CC(=O)Nc1ccc(Cl)cc1)C(=O)C1CCCC1	0	0	0	x	x	x
CC(Oc1ccc2c(c1)oc(=O)c1ccccc12)C(=O)NCCN1CCOCC1 (configuration not stated)	0	0	-2	-5	4	x
CCCc1cc(=O)[nH]c(SCc2cc(Cl)ccc2OC(F)F)n1	0	-13	71*	-6	1	55*
CN(Cc1ccc(Br)cc1)CC(O)COc1cccc(Br)c1 (configuration not stated)	0	-3	60*	11	-1	-4	MPTP abs DR=>100;MPTP cs DR=43*
CN(C)CCCN(C(=O)c1ccc([N+](=O)[O-])s1)c1nc2cc3c(cc2s1)OCCO3	0	-1	-2	1	-1	x
CCCCCCCCCCS(=O)(=O)N/N=C/c1ccc(O)cc1	0	4	79*	3	5	56*
